According to the M2OR odorant receptor database:

molecular target: T1, OR5K1 (Homo sapiens) (UniProt Q8NHB7); details: stereoisomer not certain
T1 sequence (whole entry): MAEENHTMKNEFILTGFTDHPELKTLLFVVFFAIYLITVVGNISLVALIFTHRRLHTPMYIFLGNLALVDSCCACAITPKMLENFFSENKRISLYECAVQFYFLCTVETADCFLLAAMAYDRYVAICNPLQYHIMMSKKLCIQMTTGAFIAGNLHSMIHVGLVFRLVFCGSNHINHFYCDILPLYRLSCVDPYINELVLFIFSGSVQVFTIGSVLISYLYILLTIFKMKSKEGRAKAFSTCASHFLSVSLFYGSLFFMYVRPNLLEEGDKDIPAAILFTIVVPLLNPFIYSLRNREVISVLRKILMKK
Procedure, shortened: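 Transient luciferase assays in mammalian cell lines were common, though methods varied by source. The values come from published papers and their supplementary material, with extra details from the original authors when needed. Responsive refers to a measured signal the original authors judged statistically different from baseline, and non-responsive (inactive) to the remainder.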
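Further: active if original authors judged signal statistically different from baseline.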

Odorant receptor agonist call, inactive:
CCC=CCCOC(C)=O
CCCCCCCC(=O)OCC
CCC(=O)C1=NCCC1
CCOC(C)OCC
CCCC(=O)OC
CCCCCC=O
CCC=CCC=O
CCC(=O)C(C)S (centres undefined)
COc1ccc(C)cc1O
CCCCC(CC)CCC(=O)O (centres undefined)
CCCC1CCCC(=O)O1 (centres undefined)
CSSSC
CC(=O)O
CSCCCO
Cc1c[nH]c2ccccc12
CC(=O)C(C)O (centres undefined)
CCCCCCO
SCc1cccs1
C=CC(=O)CC
SCCc1ccccc1
CCC(C)CCC(=O)[O-] (centres undefined)
CC1=CCC(C(C)(C)S)CC1 (centres undefined)
CCC=CCCC=CCO
CCCCC=CC=CC=O
COCCC(C)(C)S
CCCCCC=CC=O
CCCCCCCCCC(=O)[O-].[H+]
CC(C)CCCCCCCCCCC=O
CCCCC(=O)O
CCc1cnc(C)c(C)n1
CCCC=CC=O
CCC(=O)O
CCCCC(C)CCC(=O)O (centres undefined)
COc1ccc2ccc(=O)oc2c1
CCCCC=CC=O
CCCC(=O)OCC
CCCCCCCCCC(=O)OCC
CC(C)CC=O
COc1cccc(OC)c1O
